Test results from ChEMBL document CHEMBL4428036, “Discovery of novel berberine imidazoles as safe antimicrobial agents by down regulating ROS generation” (Bioorg Med Chem Lett, 2016).
Converted amounts (≈) assume the structure as drawn. The source made the active and inactive calls. The rule behind the calls is not given here.

Legend:
[1] = Antimicrobial activity against Eberthella typhosa ATCC 14028 incubated for 24 hrs by NCCLS protocol based method; assay type: functional; conditions: ATCC 14028, 24 h
How it was run: (§1)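 Standard two-fold serial broth microdilution in 96-well plates per NCCLS; MIC (µg/mL) read as lowest concentration giving complete inhibition of microbial growth. Berberine, chloromycin and norfloxacin served as positive controls.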

Pseudomonas aeruginosa = assay: Antimicrobial activity against Pseudomonas aeruginosa ATCC 27853 incubated for 24 hrs by NCCLS protocol based method; assay type: functional; conditions: ATCC 27853, 24 h
How it was run: (§2)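 Two-fold serial broth microdilution in 96-well plates per NCCLS standards. MIC (µg/mL) taken as the lowest concentration giving complete growth inhibition. Berberine, chloromycin and norfloxacin were positive controls for bacteria; fluconazole for fungi.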

Escherichia coli = assay: Antimicrobial activity against Escherichia coli JM109 incubated for 24 hrs by NCCLS protocol based method; assay type: functional; conditions: JM109, 24 h; how it was run: as §2
Proteus hauseri = assay: Antimicrobial activity against Bacillus proteus ATCC13315 incubated for 24 hrs by NCCLS protocol based method; assay type: functional; conditions: ATCC13315, 24 h; how it was run: as §2
Staphylococcus aureus [2] = assay: Antimicrobial activity against methicillin-resistant Staphylococcus aureus N315 incubated for 24 hrs by NCCLS protocol based method; assay type: functional; conditions: N315, 24 h; how it was run: as §1
Staphylococcus aureus [3] = assay: Antimicrobial activity against Staphylococcus aureus ATCC 25923 incubated for 24 hrs by NCCLS protocol based method; assay type: functional; conditions: ATCC 25923, 24 h; how it was run: as §2
Bacillus subtilis = assay: Antimicrobial activity against Bacillus subtilis ATCC 6633 incubated for 24 hrs by NCCLS protocol based method; assay type: functional; conditions: ATCC 6633, 24 h; how it was run: as §2
Micrococcus luteus = assay: Antimicrobial activity against Micrococcus luteus ATCC 4698 incubated for 24 hrs by NCCLS protocol based method; assay type: functional; conditions: ATCC 4698, 24 h; how it was run: as §2
Cyberlindnera jadinii = assay: Antimicrobial activity against Candida utilis ATCC 9950 incubated for 24 hrs by NCCLS protocol based method; assay type: functional; conditions: Williopsis jadinii, ATCC 9950, 24 h
Aspergillus flavus = assay: Antimicrobial activity against Aspergillus flavus ATCC 204304 incubated for 24 hrs by NCCLS protocol based method; assay type: functional; conditions: ATCC 204304, 24 h
Saccharomyces cerevisiae = assay: Antimicrobial activity against beer yeast ATCC 9763 incubated for 24 hrs by NCCLS protocol based method; assay type: functional; conditions: ATCC 9763, 24 h
[4] = Antimicrobial activity against Candida mycoderma ATCC 9888 incubated for 24 hrs by NCCLS protocol based method; assay type: functional, Candida vini; conditions: Kregervanrija fluxuum, ATCC 9888, 24 h
Candida albicans = assay: Antimicrobial activity against Candida albicans ATCC 10231 incubated for 24 hrs by NCCLS protocol based method; conditions: ATCC 10231, 24 h
HepG2 [5] = assay: (§3) Cytotoxicity against human HepG2 cells assessed as cell viability at 6.25 to 100 ug/ml by MTT assay; assay type: cell-based; conditions: hepg2
How it was run: (§4)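 HepG2 cells exposed to compound up to 100 μg/mL. Viability read by colorimetric MTT assay with berberine as control. Mean of three parallels ± one standard deviation.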

[6] = as §3; assay type: cell-based; conditions: HepG2 cells, read-out: Activity; how it was run: as §4
HepG2 [7] = assay: Induction of ROS production in human HepG2 cells at 6.25 to 100 uM by DCFH-DA as probe based fluorescence microscopy; assay type: functional, cell-based
How it was run: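 Intracellular ROS detected with the fluorescent probe DCFH-DA and imaged by fluorescence microscopy. Compounds tested at 6.25, 12.5, 25, 50 and 100 μM, with berberine for comparison.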

Calf thymus DNA [8] = assay: Binding affinity to calf thymus DNA by UV-Visible spectroscopy; assay type: nucleic-acid assay; conditions: Bos taurus
How it was run: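 Calf thymus DNA held at a fixed concentration in Tris-HCl buffer pH 7.4, titrated with increasing compound. UV-vis absorption spectra recorded in 1.0 cm quartz cells, following the 260 nm DNA band. DNA concentration set from A260 using ε260 = 6600 L mol⁻¹ cm⁻¹ per phosphate. Purity confirmed by A260/A280 > 1.8.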

Calf thymus DNA [9] = assay: Binding affinity to calf thymus DNA by neutral red dye based UV-Visible spectroscopy; assay type: nucleic-acid assay; conditions: Bos taurus

Structure (SMILES) | MIC [1] | MIC (Pseudomonas aeruginosa) | MIC (Escherichia coli) | MIC (Proteus hauseri) | MIC (Staphylococcus aureus [2]) | MIC (Staphylococcus aureus [3]) | MIC (Bacillus subtilis) | MIC (Micrococcus luteus) | MIC80 (Cyberlindnera jadinii) | MIC80 (Aspergillus flavus) | MIC80 (Saccharomyces cerevisiae) | MIC80 [4] | MIC80 (Candida albicans) | Activity (HepG2 [5]) | viability [6] | Activity (HepG2 [7]) | K (Calf thymus DNA [8]) | Activity (Calf thymus DNA [9])
CCCCc1nccn1Cc1cc(OC)c(O)c2c[n+]3c(cc12)-c1cc2c(cc1CC3)OCO2.[Cl-] | 128 µg/mL | 128 µg/mL | 128 µg/mL | 128 µg/mL | 32 µg/mL | 32 µg/mL | 64 µg/mL | 32 µg/mL | 256 µg/mL | 64 µg/mL | 64 µg/mL | 256 µg/mL | 64 µg/mL | – | – | – | – | –
CCCCCCCCCCCc1nccn1Cc1cc(OC)c(O)c2c[n+]3c(cc12)-c1cc2c(cc1CC3)OCO2.[Cl-] | 256 µg/mL | 256 µg/mL | 256 µg/mL | 128 µg/mL | 64 µg/mL | 128 µg/mL | 128 µg/mL | 128 µg/mL | 256 µg/mL | 256 µg/mL | 128 µg/mL | 128 µg/mL | 128 µg/mL | – | – | – | – | –
CCc1nccn1Cc1cc(OC)c(O)c2c[n+]3c(cc12)-c1cc2c(cc1CC3)OCO2.[Cl-] | 64 µg/mL | 64 µg/mL | 32 µg/mL | 64 µg/mL | 16 µg/mL | 8 µg/mL | 32 µg/mL | 16 µg/mL | 64 µg/mL | 128 µg/mL | 16 µg/mL | 256 µg/mL | 64 µg/mL | – | – | – | – | –
COc1ccc2cc3[n+](cc2c1OC)CCc1cc2c(cc1-3)OCO2.[Cl-] [BERBERINE CHLORIDE] | 512 µg/mL | 256 µg/mL | 512 µg/mL | 256 µg/mL | 128 µg/mL | 512 µg/mL | 512 µg/mL | 512 µg/mL | 256 µg/mL | 512 µg/mL | 128 µg/mL | 128 µg/mL | 512 µg/mL | Toxic | – | – | – | –
CCCc1nccn1Cc1cc(OC)c(O)c2c[n+]3c(cc12)-c1cc2c(cc1CC3)OCO2.[Cl-] | 64 µg/mL | 128 µg/mL | 64 µg/mL | 64 µg/mL | 32 µg/mL | 16 µg/mL | 64 µg/mL | 32 µg/mL | 128 µg/mL | 128 µg/mL | 32 µg/mL | 128 µg/mL | 64 µg/mL | – | – | – | – | –
COc1cc(Cn2ccnc2C)c2cc3[n+](cc2c1O)CCc1cc2c(cc1-3)OCO2.[Cl-] | 32 µg/mL | 64 µg/mL | 32 µg/mL | 64 µg/mL | 32 µg/mL | 16 µg/mL | 64 µg/mL | 16 µg/mL | 32 µg/mL | 32 µg/mL | 16 µg/mL | 128 µg/mL | 64 µg/mL | – | – | – | – | –
CCCCCCCCCCCCCCCCCc1nccn1Cc1cc(OC)c(O)c2c[n+]3c(cc12)-c1cc2c(cc1CC3)OCO2.[Cl-] | 512 µg/mL | 256 µg/mL | 256 µg/mL | 256 µg/mL | 128 µg/mL | 256 µg/mL | 256 µg/mL | 256 µg/mL | 512 µg/mL | 256 µg/mL | 256 µg/mL | 256 µg/mL | 256 µg/mL | – | – | – | – | –
CCn1cc(C(=O)O)c(=O)c2cc(F)c(N3CCNCC3)cc21 [NORFLOXACIN] | 4 µg/mL (≈ 12.5 µM) | 2 µg/mL (≈ 6.26 µM) | 16 µg/mL (≈ 50.1 µM) | 4 µg/mL (≈ 12.5 µM) | 8 µg/mL (≈ 25.1 µM) | 2 µg/mL (≈ 6.26 µM) | 1 µg/mL (≈ 3.13 µM) | 2 µg/mL (≈ 6.26 µM) | – | – | – | – | – | – | – | – | – | –
CCc1nc(C)cn1Cc1cc(OC)c(O)c2c[n+]3c(cc12)-c1cc2c(cc1CC3)OCO2.[Cl-] | 128 µg/mL | 128 µg/mL | 128 µg/mL | 128 µg/mL | 64 µg/mL | 64 µg/mL | 128 µg/mL | 64 µg/mL | 128 µg/mL | 128 µg/mL | 128 µg/mL | 128 µg/mL | 128 µg/mL | – | – | – | – | –
COc1cc(Cn2ccnc2)c2cc3[n+](cc2c1O)CCc1cc2c(cc1-3)OCO2.[Cl-] | 1 µg/mL | 64 µg/mL | 32 µg/mL | 64 µg/mL | 32 µg/mL | 32 µg/mL | 8 µg/mL | 16 µg/mL | 32 µg/mL | 64 µg/mL | 32 µg/mL | 128 µg/mL | 64 µg/mL | – | > 87% | Active | 5.22 ×10³ L/mol | Active
OC(Cn1cncn1)(Cn1cncn1)c1ccc(F)cc1F [FLUCONAZOLE] | – | – | – | – | – | – | – | – | 8 µg/mL (≈ 26.1 µM) | 256 µg/mL (≈ 836 µM) | 16 µg/mL (≈ 52.2 µM) | 32 µg/mL (≈ 104 µM) | 32 µg/mL (≈ 104 µM) | – | – | – | – | –
COc1cc(Cn2cnc(C)c2)c2cc3[n+](cc2c1O)CCc1cc2c(cc1-3)OCO2.[Cl-] | 64 µg/mL | 128 µg/mL | 32 µg/mL | 32 µg/mL | 32 µg/mL | 8 µg/mL | 32 µg/mL | 16 µg/mL | 64 µg/mL | 64 µg/mL | 32 µg/mL | 128 µg/mL | 128 µg/mL | – | – | – | – | –
COc1cc(Cn2cc(C)nc2C)c2cc3[n+](cc2c1O)CCc1cc2c(cc1-3)OCO2.[Cl-] | 128 µg/mL | 128 µg/mL | 128 µg/mL | 128 µg/mL | 64 µg/mL | 64 µg/mL | 128 µg/mL | 64 µg/mL | 128 µg/mL | 128 µg/mL | 256 µg/mL | 128 µg/mL | 128 µg/mL | – | – | – | – | –
